Data set [1] is described as follows: Total body clearance at an intravenous dose of 6.3 mg/kg in rat. The class given is ADME, organism-based. Also noted: dose 6.3 mg/kg, route intravenous. Particulars: in vivo; call rule not given here.
The nature of data set [2]: Maximum concentration at an intraduodenal dose of 6.6 mg/kg in rat. The class given is ADME, organism-based. Also noted: dose 6.6 mg/kg, route intraduodenal. Particulars: in vivo.
Data set [3] in a line: Maximum concentration at an peroral dose of 6.2 mg/kg in rat. It counts as ADME, organism-based. Also noted: dose 6.2 mg/kg, route oral. Particulars: in vivo, po.
The nature of data set [4]: Oral bioavailability in Long-Evans rats at an intraduodenal dose of 6.6 mg/kg. It counts as ADME, organism-based. The conditions noted are these: rat, in vivo, other: intraduodenal.
A short description of data set [5]: Oral bioavailability in Long-Evans rats at an intravenous dose of 6.3 mg/kg; Not active. The conditions noted are these: rat, in vivo. It counts as ADME, organism-based.
The nature of data set [6]: Oral bioavailability in Long-Evans rats at an peroral dose of 6.2 mg/kg. The class given is ADME, organism-based. The conditions noted are these: rat, in vivo.
Data set [7] is described as follows: Volume of distribution at steady state at an intravenous dose of 6.3 mg/kg in rat. The class given is ADME, organism-based. Also noted: dose 6.3 mg/kg, route intravenous. The conditions noted are these: in vivo, read-out: Vss.
Data set [8] deals with Mus musculus. Nature of the data set: Intraperitoneal dose that produces a half maximal response in mouse gall bladder emptying assay (in vivo). Particulars: ip. It counts as functional.
The subject of data set [9] is Mus musculus. Nature of the data set: Maximal response at 1 nmol/kg intraperitoneal dose. The class given is functional.
Data set [10] concerns Mus musculus. Nature of the data set: maximal response at 1 nmol/kg peroral dose. The class given is functional.
Data set [11] concerns Mus musculus. The experiment in a line: Peroral dose that produces a half maximal response in mouse gall bladder emptying assay (in vivo). It counts as functional. The conditions noted are these: po.
The nature of data set [12]: Maximum concentration at an intravenous dose of 6.3 mg/kg. The class given is ADME, organism-based. The arrangement: dose 6.3 mg/kg, route intravenous. The conditions noted are these: rat, in vivo.
Data set [13] has as its system Rattus norvegicus. The experiment in a line: (§1) Maximal response at 0.5 umol/kg intraperitoneal dose. It counts as functional.
A short description of data set [14]: Half life period at an intravenous dose of 6.3 mg/kg in rat. It counts as ADME, organism-based. The arrangement: dose 6.3 mg/kg, route intravenous. The conditions noted are these: in vivo.
Data set [15] has as its system Rattus norvegicus. The experiment in a line: Anorectic potency in rat was tested and intraperitoneal dose that produces a half maximal response (in vivo). It counts as functional. The conditions noted are these: ip.
A short description of data set [16]: Total body clearance at an intravenous dose of 5.5 mg/kg in rat. The class given is ADME, organism-based. Also noted: dose 5.5 mg/kg, route intravenous. Particulars: in vivo.
Data set [17] is described as follows: Maximum concentration at an intravenous dose of 5.5 mg/kg in rat. The class given is ADME, organism-based. Also noted: dose 5.5 mg/kg, route intravenous. The conditions noted are these: in vivo.
The nature of data set [18]: Maximum concentration at an peroral dose of 6.3 mg/kg in rat. The arrangement: dose 6.3 mg/kg, route oral. Particulars: in vivo, po. The class given is ADME, organism-based.
Data set [19] in a line: Oral bioavailability in Long-Evans rats at an peroral dose of 6.3 mg/kg. The class given is ADME, organism-based. Particulars: rat, in vivo.
A short description of data set [20]: Half life period at an intravenous dose of 5.5 mg/kg in rat. The arrangement: dose 5.5 mg/kg, route intravenous. The conditions noted are these: in vivo. The class given is ADME, organism-based.
Data set [21] is described as follows: Volume of distribution at steady state at an intravenous dose of 5.5 mg/kg in rat. It counts as ADME, organism-based. The arrangement: dose 5.5 mg/kg, route intravenous. The conditions noted are these: in vivo, read-out: Vss.
Data set [22] addresses T1, Gastrin/cholecystokinin type B receptor (Homo sapiens, UniProt P32239).
T1 sequence (P32239 whole entry): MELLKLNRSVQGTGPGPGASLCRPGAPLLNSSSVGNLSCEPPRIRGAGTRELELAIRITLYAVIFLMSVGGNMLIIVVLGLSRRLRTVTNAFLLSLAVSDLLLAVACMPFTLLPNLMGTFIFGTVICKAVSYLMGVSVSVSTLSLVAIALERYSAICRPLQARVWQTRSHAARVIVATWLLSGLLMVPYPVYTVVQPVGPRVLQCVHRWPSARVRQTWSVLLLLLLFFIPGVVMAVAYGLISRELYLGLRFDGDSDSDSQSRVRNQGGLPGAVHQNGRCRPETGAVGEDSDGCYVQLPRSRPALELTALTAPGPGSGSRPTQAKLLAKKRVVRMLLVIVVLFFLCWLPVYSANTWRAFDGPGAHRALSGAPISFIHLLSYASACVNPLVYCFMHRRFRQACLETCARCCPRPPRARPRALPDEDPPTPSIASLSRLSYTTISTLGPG
Nature of the data set: In vitro for binding affinity against human cholecystokinin type B receptor.

The target in data set [23] is T2, Cholecystokinin receptor type A (Homo sapiens, UniProt P32238).
T2 sequence (P32238 whole entry): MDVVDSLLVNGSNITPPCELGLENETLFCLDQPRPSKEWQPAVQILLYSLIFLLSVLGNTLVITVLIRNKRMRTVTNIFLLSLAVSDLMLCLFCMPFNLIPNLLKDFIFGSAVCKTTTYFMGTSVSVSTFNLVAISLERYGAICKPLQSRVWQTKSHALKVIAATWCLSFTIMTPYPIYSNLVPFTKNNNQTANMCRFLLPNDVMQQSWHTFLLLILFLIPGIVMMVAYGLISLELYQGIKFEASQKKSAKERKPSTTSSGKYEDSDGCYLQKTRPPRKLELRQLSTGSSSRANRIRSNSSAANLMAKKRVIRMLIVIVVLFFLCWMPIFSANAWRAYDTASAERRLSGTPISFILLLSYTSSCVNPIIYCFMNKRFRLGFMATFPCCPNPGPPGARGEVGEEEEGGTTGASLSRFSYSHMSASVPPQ
Nature of the data set: In vitro for binding affinity against human cholecystokinin type A receptor.

For data set [24], the species on record is Cavia porcellus. Nature of the data set: In vitro functional agonist activity in the isolated guinea pig gall bladder, concentration at which 50% of the maximal contraction observed was reported. The conditions noted are these: read-out: ED50 (the source's name).
Data set [25] is filed under the species Cavia porcellus. The experiment in a line: In vitro functional efficacy relative to CCK-8 in inducing contraction of the isolated guinea pig gallbladder (GPGB) at a 1 uM concentration. The procedure, abridged: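 Isolated guinea pig gallbladder, ligand 1 μM, 30 min at 37 °C; maximal contraction expressed relative to CCK-8 (1 μM) = 100%; values ± 5%.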

The subject of data set [26] is Mus musculus. Nature of the data set: Maximal response at 1 nmol/kg peroral dose. The class given is functional.
The test system of data set [27] is Mus musculus. Described as §1. The class given is functional.
The nature of data set [28]: Total body clearance at an intravenous dose of 5.2 mg/kg in rat. The class given is ADME, organism-based. The arrangement: dose 5.2 mg/kg, route intravenous. Particulars: in vivo.
The nature of data set [29]: Maximum concentration at an intraduodenal dose of 5.2 mg/kg in rat. It counts as ADME, organism-based. The arrangement: dose 5.2 mg/kg, route intraduodenal. The conditions noted are these: in vivo.
A short description of data set [30]: Oral bioavailability in Long-Evans rats at an intraduodenal dose of 5.2 mg/kg. It counts as ADME, organism-based. The conditions noted are these: rat, in vivo, other: intraduodenal.
A short description of data set [31]: Oral bioavailability in Long-Evans rats at an intravenous dose of 5.2 mg/kg; Not active. It counts as ADME, organism-based. Particulars: rat, in vivo.
Data set [32] is described as follows: Half life period at an intravenous dose of 5.2 mg/kg in rat. The class given is ADME, organism-based. The arrangement: dose 5.2 mg/kg, route intravenous. Particulars: in vivo.
A short description of data set [33]: Volume of distribution at steady state at an intravenous dose of 5.2 mg/kg in rat. The class given is ADME, organism-based. Also noted: dose 5.2 mg/kg, route intravenous. Particulars: in vivo, read-out: Vss.
Data set [34] is described as follows: Maximum concentration at an intravenous dose of 5.2 mg/kg. It counts as ADME, organism-based. The arrangement: dose 5.2 mg/kg, route intravenous. The conditions noted are these: rat, in vivo.

For `COc1ccc(N(C(=O)CN2C(=O)C(Cc3n[nH]c4ccccc34)C(=O)N(c3ccccc3)c3ccccc32)C(C)C)cc1` (stereo not drawn), the clearance (usually the volume of plasma or blood freed of the substance per unit of time) in data set [1] amounted to 38 mL/min/kg. The Cmax (commonly the maximum level reached in the sampled fluid or tissue) in data set [2] turned out to be 193 ng/mL; in data set [3] it was 20 ng/mL; in [12] it was 2100 ng/mL. Also, the figures for the bioavailability in [4] and in [6] were 16% and 8%, respectively. Moreover, in data set [5], the F result is “Not Active”. Also, the Vd in [7] was 5.17 L/kg. Further, the values for the ED50 in data set [8], in [11] and in [15] were 0.0002 µmol/kg, 0.01 µmol/kg and 0.05 µmol/kg, respectively. Further, the Max in data set [9] turned out to be 97%; in [10], 89%; in data set [13], 98%. Also, in data set [14], the half-life (usually the time in which the quantity being followed falls by half) was 2.1 h.

Turning to `COc1ccc(N(C(=O)CN2C(=O)C(Cc3n[nH]c4ccccc34)(OC)C(=O)N(c3ccccc3)c3ccccc32)C(C)C)cc1` (stereo not drawn), the clearance in data set [16] turned out to be 35 mL/min/kg. Further, the Cmax in [17] was determined as 4900 ng/mL; in data set [18] it was 90 ng/mL. Further, the bioavailability – broadly, the share of a dose that reaches the circulation, judged against a reference dose that is usually intravenous – in data set [19] amounted to 5%. The half-life in [20] was 3.4 h. The Vd in data set [21] is 7.63 L/kg. In addition, the half-maximal inhibitory concentration (IC50) (in general, the concentration needed to halve the response being measured) in data set [22] was 3630 nM; in data set [23] it was 14.5 nM. For the same compound, the EC50 in data set [24] came out at 70 nM. Also, the Max came out at 70% in data set [25], 89% in [9], 72% in data set [26] and 52% in data set [27]. Moreover, the results for the 50% effective dose (ED50) in data set [8] and in data set [11] were 0.0003 µmol/kg and 0.1 µmol/kg, respectively.

Turning to `COc1ccc(N(C(=O)CN2C(=O)C(C)(Cc3n[nH]c4ccccc34)C(=O)N(c3ccccc3)c3ccccc32)C(C)C)cc1` (stereo not drawn), the clearance in data set [28] was found to be 30 mL/min/kg. Also, the highest concentration (Cmax) in data set [29] was 30 ng/mL; in [34] it was 3390 ng/mL. The bioavailability in data set [30] was 15%. In addition, the F result in data set [31] is “Not Active”. This compound gave a half-life in [32] of 3.9 h. In addition, the Vd in [33] was found to be 4.31 L/kg. This compound also yielded a Max in [26] of 28%.
